Reference: ChEMBL document CHEMBL4834420, “Projected Dose Optimization of Amino- and Hydroxypyrrolidine Purine PI3Kδ Immunomodulators” (J Med Chem, 2021)

Tests used:
[1] = Inhibition of rat PI3Kdelta
[2] = target: T1, Phosphatidylinositol 4,5-bisphosphate 3-kinase catalytic subunit delta isoform (Mus musculus) (UniProt O35904); assay: Inhibition of PI3Kdelta in Foxp3-GFP C57BL/6 mouse assessed as reduction in Treg population administered upto 7 days; settings: dose 30-100 mg/kg, time day <=7
T1 sequence (whole entry): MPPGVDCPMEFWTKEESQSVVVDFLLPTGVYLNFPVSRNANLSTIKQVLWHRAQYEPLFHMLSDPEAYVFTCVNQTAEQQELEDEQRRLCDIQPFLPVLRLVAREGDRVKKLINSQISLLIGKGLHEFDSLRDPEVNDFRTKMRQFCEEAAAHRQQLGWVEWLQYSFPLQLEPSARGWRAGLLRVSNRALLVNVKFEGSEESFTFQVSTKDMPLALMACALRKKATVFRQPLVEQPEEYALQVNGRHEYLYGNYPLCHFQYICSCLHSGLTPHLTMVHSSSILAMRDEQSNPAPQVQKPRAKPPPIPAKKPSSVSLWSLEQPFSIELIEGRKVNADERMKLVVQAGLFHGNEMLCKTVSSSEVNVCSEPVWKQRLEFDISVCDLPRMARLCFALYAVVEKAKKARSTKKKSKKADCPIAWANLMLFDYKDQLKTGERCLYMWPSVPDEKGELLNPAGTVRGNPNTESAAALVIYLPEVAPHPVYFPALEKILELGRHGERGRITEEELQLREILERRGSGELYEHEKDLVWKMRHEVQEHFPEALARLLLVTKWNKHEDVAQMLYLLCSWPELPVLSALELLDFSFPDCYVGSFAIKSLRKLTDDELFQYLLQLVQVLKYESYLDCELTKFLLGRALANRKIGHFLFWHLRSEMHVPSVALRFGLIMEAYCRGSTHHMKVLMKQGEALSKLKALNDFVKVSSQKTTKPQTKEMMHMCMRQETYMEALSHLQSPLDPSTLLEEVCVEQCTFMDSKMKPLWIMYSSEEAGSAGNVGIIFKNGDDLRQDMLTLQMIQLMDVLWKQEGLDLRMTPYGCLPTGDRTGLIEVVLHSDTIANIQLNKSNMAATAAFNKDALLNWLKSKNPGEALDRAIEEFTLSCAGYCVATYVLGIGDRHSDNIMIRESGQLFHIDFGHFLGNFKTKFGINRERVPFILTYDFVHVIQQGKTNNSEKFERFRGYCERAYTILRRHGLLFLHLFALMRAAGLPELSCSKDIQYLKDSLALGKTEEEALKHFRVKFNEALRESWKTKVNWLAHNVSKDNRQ
Outline: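 C57BL/6 Foxp3-GFP reporter mice were dosed at 30 and 100 mg/kg/day for up to 7 days. Treg population was monitored by bioluminescence imaging 10 min after ip injection of 3 mg luciferin. Radiance was quantified as photons/s/cm²/steradian. Diphtheria toxin served as a positive control.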

IC50 [1]: 6.6 nM
Activity [2]: Dose-Dependent Effect
SMILES: CCn1c(-c2cnc(C)nc2)nc2c(N[C@H]3CCN(C(=O)C4CC4)C3)ncnc21
